High-throughput results (PubChem)
Rows were chosen to be rich in hits. Some 3% of all compounds tested hit in one or more screens of this group.
UBC13 inh: UBC13 polyubiquitin chain formation inhibitors, primary screen, biochemical, TR-FRET, uHTS. inhibition, % at 20 µM. 330,000 compounds, 0.47% hits. Ubiquitin-conjugating enzyme E2 N (Homo sapiens), P61088; in the data active means inhibition above about 45%, passing the limit was not always enough
MPTP block: mitochondrial permeability transition pore inhibitors, primary screen, biochemical, isolated mouse mitochondria, absorbance; 360,000 compounds, 1.4% hits; inhibition, % at 10 µM; Ca2+ swelling absorbance, 30 min;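 active means inhibition of 50% or more, scaled per plate between neutral and stimulator controls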
MIN6 prolif: inducers of MIN6 beta-cell proliferation, primary screen, ATP luminescence, uHTS | MIN6 cells proliferation, ATPlite luminescence, 48 h; cells starved in 0.2% serum; 100% = growth in 10% serum | proliferation, % at 10 µM | 330,000 compounds, 0.29% hits | AID 2380, 2010;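 active means compounds whose signal lies at least 3.5 SD above the mean of all wells on their plate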
Apaf-1 inh: inhibitors of human Apaf-1 apoptosome, primary screen, biochemical, DEVD-Rh110 fluorescence, uHTS; 330,000 compounds, 0.71% hits; inhibition, % at 20 µM; AID 489030, 2010; reconstituted apoptosome caspase-3 activity; Apoptotic protease-activating factor 1 (Homo sapiens), O14727; active means inhibition of at least 40% at 20 µM
Target sequence (O14727 whole entry, looked up): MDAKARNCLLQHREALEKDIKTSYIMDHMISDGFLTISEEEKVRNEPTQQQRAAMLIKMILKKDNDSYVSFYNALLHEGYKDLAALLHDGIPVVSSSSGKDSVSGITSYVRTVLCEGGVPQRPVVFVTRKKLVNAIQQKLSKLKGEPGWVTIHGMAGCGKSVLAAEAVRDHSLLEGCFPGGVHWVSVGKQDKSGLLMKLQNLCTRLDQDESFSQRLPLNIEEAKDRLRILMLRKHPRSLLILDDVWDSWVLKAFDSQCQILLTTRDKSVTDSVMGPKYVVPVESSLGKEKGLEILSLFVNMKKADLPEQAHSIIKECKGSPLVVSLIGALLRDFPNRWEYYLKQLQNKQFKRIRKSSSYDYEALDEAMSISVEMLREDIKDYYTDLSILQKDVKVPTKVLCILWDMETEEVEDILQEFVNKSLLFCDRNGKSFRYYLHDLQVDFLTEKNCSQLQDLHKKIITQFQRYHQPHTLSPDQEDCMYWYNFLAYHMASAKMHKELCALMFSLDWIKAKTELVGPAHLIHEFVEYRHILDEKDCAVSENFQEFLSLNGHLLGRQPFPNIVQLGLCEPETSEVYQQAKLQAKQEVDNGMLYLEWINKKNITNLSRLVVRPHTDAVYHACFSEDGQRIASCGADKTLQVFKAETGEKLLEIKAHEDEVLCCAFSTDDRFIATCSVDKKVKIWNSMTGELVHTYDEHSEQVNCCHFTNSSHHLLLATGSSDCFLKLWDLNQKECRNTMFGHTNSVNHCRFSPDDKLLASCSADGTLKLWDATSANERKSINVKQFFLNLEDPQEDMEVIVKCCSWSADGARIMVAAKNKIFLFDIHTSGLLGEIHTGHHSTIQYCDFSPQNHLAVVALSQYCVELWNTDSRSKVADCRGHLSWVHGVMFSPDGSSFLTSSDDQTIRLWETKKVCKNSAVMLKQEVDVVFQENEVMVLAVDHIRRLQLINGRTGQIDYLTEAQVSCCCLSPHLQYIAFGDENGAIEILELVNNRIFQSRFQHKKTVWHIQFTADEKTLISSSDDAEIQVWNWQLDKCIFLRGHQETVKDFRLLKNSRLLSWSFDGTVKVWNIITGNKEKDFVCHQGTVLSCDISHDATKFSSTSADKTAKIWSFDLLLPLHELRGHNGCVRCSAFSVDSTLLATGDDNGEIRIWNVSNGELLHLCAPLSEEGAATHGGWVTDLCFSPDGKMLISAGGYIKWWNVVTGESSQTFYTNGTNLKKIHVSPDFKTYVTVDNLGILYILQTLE
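Material: reconstituted apoptosome with Apaf-1, cytochrome c, caspase-9, procaspase-3, dATP. Technique: Rh110 fluorescence intensity. Buffer or medium: pH 7.5 Hepes buffer with CHAPS, BSA, DTT. Times: 30 min plus 50 min, RT.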
iPSC survival up: enhancers of single-cell hiPSC survival, primary screen, ATPlite luminescence; 100% = ROCK inhibitor wells, 0% = DMSO; AID 602274, 2012; 360,000 compounds, 0.044% hits; survival enhancement, % at 20 µM; in the data active means survival enhancement above about 18%;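 further: cells exposed to compounds for 16 hours before the ATP read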
Granule exo inh: LAMP-1 surface exposure blockers, TALL-104 cells – cell-based, flow cytometry, MLPCN library, primary screen | inhibition, % at 10 µM | 360,000 compounds, 0.66% hits | AID 651702, 2012 | TALL-104 LAMP-1 surface exposure; cells stimulated with thapsigargin and PMA;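 active means inhibition above about 55%, limit read from the data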
Apaf-1 inh conf: Apaf-1 inhibitors, single-dose retest, confirmation, biochemical, fluorescence, DEVD-Rh110, 20 µM. reconstituted apoptosome, caspase-3 DEVD-Rh110 fluorescence. 1,800 compounds, 25% hits. inhibition, % at 20 µM. shares compounds with Apaf-1 inh;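 active means mean inhibition of at least 40% at 20 µM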
Rh110 quench: Rh110 fluorescence interference by putative Apaf-1 inhibitors, confirmation, artefact control for Apaf-1 inhibitor project, biochemical, 20 µM; shares compounds with Apaf-1 inh; quenched caspase reaction; activation (fluorescence interference), % at 20 µM; 1,800 tested, under 10 active;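 active means signal rise of 40% or more at 20 µM, treated as a fluorescence artifact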
Fluor interf inh: fluorescence interference of Apaf-1 inhibitor hits, dose response, artefact control for Apaf-1 inhibitor project; AID 588538, 2011; 460 tested, under 10 active; shares compounds with Apaf-1 inh; fluorescence interference counterscreen, Apaf-1 assay format; IC50, µM; call rule not given here
A number is an active result; i = inactive; nt = no result given.

SMILES | UBC13 inh | MPTP block | MIN6 prolif | Apaf-1 inh | iPSC survival up | Granule exo inh | Apaf-1 inh conf | Rh110 quench | others
C#CCOCCOCCOCCNc1nc(N2CCN(C(=O)[C@H](CCC(=O)O)n3cc([C@@H](N)[C@H](C)CC)nn3)CC2)nc(N2CCN(C(=O)[C@H](CCC(=O)O)n3cc([C@@H](N)CCSC)nn3)CC2)n1 | i | i | i | i | i | i | nt | nt
C=CCN(CC=C)C(=S)Nc1ccc2nsnc2c1 | i | i | i | 96.0 | i | i | i | i
Cc1ccc(S(=O)(=O)N2CCN(C(=O)CCOc3cc(C)ccc3C)CC2)cc1 | i | i | i | 40 | i | i | i | i
Cc1cc(C)cc(C(=O)NCC(=O)N2CCC(C(N)=O)CC2)c1 | i | i | i | i | i | i | nt | nt
CC(C)C[C@H]1CN([C@@H](CC(C)C)CN2CCC[C@H]2CN2C(=O)C(=O)NC[C@@H]2Cc2ccccc2)C(=O)C(=O)N1CCc1ccccc1 | nt | i | nt | nt | i | i | nt | nt
c1ccc2c(c1)CC/C2=N/Nc1nc2ccccc2[nH]1 | i | i | i | 57 | i | i | i | i
CC(=O)OC[C@H]1O[C@@H](O[C@H]2C[C@]3(C)C(C[C@@H](O)C4C([C@]5(C)CC[C@@H](C(C)(C)O)O5)CC[C@]43C)[C@@]3(C)CC[C@H](O)C(C)(C)C23)[C@H](O[C@@H]2O[C@@H](C)[C@H](O)[C@@H](O)[C@H]2O)[C@@H](O)[C@@H]1O (some centres not stated) | i | i | i | i | i | i | nt | nt
Cn1nc([N+](=O)[O-])c(C(C#N)c2ccccn2)c(Cl)c1=O (configuration not stated) | i | i | i | i | i | i | nt | nt
Cc1ccc(S(=O)(=O)N2CCC(C(=O)OCC(=O)N(C)CC(=O)Nc3ccc(F)cc3)CC2)cc1C | i | i | i | 51.6 | i | i | i | i
CC(=O)OCCCNc1cc(Sc2nc3ccccc3s2)c2nonc2c1[N+](=O)[O-] | i | i | i | 96 | i | 69 | i | i
Cc1[nH][nH]c(=O)c1C(c1ccc(-c2cccc(C(=O)O)c2)o1)c1c(C)[nH][nH]c1=O | i | i | i | 78 | i | i | i | i
Cc1nnc(N=c2ssnc2Cl)o1 | i | i | i | 50 | i | i | 57 | i | Fluor interf inh=i
COc1ccc(CC(=O)Nc2ccc(F)c(Cl)c2)cc1S(=O)(=O)N1CCOCC1 | i | i | i | i | i | i | nt | nt
CC1(C)N([O-])c2cc([N+](=O)[O-])ccc2[N+]1=O | i | nt | i | 66.4 | nt | nt | 69.6 | i | Fluor interf inh=i
C=CCOC(=O)C1=C(C)NC(=O)NC1c1ccc(OC(=O)c2ccco2)c(OC)c1 (configuration not stated) | i | i | i | i | i | i | nt | nt
O=C(N/N=C/c1ccc(-c2ccccc2[N+](=O)[O-])o1)c1cncc(Br)c1 | i | i | i | 80.8 | i | i | i | i
COCCNC(=O)CN(c1cccc(OC)c1)S(=O)(=O)c1ccc(C)cc1 | i | i | i | 57.1 | i | i | i | i
Cc1cc(C)cc(C(O)c2ncc(-c3ccccc3C)[nH]2)c1 (configuration not stated) | nt | i | nt | nt | i | i | nt | nt
O=C(Nc1ccc2nsnc2c1)N1CCCCC1 | i | i | i | 72.7 | i | i | i | i
CC(=N\Nc1ccc(Cl)cc1)/C(=N/O)C(=O)Nc1ccccc1 | i | i | i | i | i | i | nt | nt
Cc1nc(N)c(C#N)c(-c2cccnc2)c1-c1ccccc1 | i | i | i | i | i | i | nt | nt
COCCn1c(N)c(C(=O)OCc2ccccc2)c2nc3ccccc3nc21 | i | i | i | 94 | i | i | i | i
COc1ccc(-n2nc(C(=O)NCC(=O)N(C)Cc3ccccc3)c3ccccc3c2=O)c(OC)c1 | i | i | i | i | i | i | nt | nt
COc1ccc(-n2sc3ccc(F)cc3c2=O)cc1 | i | i | i | i | i | i | nt | nt
O=[N+]([O-])c1ccc(N2CCN(C(=S)Nc3ccc(F)cc3)CC2)cc1 | i | i | i | i | i | i | nt | nt
SMILES | UBC13 inh | MPTP block | MIN6 prolif | Apaf-1 inh | iPSC survival up | Granule exo inh | Apaf-1 inh conf | Rh110 quench | others
COc1ccc(NC(=O)CSc2nnc(Cc3ccc(C)cc3)c(=O)n2N)cc1OC | i | i | i | i | i | i | nt | nt
O=C(O)CCCCCCCCCCP(=O)(c1ccccc1)c1ccccc1 | i | i | i | i | i | i | nt | nt
O=C(CSc1cccc2cccnc12)Nc1cc(C(=O)O)cc(C(=O)O)c1 | i | i | i | i | i | i | nt | nt
CC(=O)c1ccc(NC2=C(N3CCOCC3)C(=O)c3ccccc3C2=O)cc1 | i | i | i | 80 | i | i | 46 | i | Fluor interf inh=i
O=C(NC1CC2CCCC(C1)N2S(=O)(=O)c1ccccc1)c1ccco1 (configuration not stated) | i | i | i | 42 | i | i | i | i
CCc1noc(C)c1C(=O)N1CCN(S(=O)(=O)c2c(C)cc(C)cc2C)CC1 | i | i | i | 57 | i | i | i | i
CC(=O)c1cccc(NC(=S)N2CCC(Cc3ccccc3)CC2)c1 | i | i | i | i | i | i | nt | nt
Cc1ccc(NC2=C/C(=N\S(=O)(=O)c3cccs3)c3ccccc3C2=O)c(C)c1 | i | i | i | 95.0 | i | i | 94.8 | i | Fluor interf inh=i
O=C(NNc1cc(N2CCOCC2)nc(N2CCOCC2)n1)c1ccc([N+](=O)[O-])cc1 | i | i | i | 96.5 | i | i | 60.5 | i | Fluor interf inh=i
C[C@@H](CSc1ccc(Br)cc1)CN1CC[C@H](NC(=O)OCc2ccccc2)CCC1=O | i | i | i | 40.2 | i | i | i | i
COc1cc2ccccc2cc1C(=O)N1CC(C)CC(C)C1 (configuration not stated) | i | i | i | i | i | i | nt | nt
Cc1c(C)c2ccc(OC(C)C(=O)NC3CCN(Cc4ccccc4)CC3)cc2oc1=O (configuration not stated) | i | i | i | i | i | i | nt | nt
Cc1ccccc1-c1n[nH]nc1C1=CC(=O)CC(C)(C)C1 | nt | i | nt | nt | i | i | nt | nt
Cc1sc2ncnc(N3CCC(C(=O)Nc4ccc(Cl)c(Cl)c4)CC3)c2c1C | i | i | i | 41.5 | i | i | i | i
Cc1ccc(NC(=S)NCc2ccc3c(c2)OCO3)cc1C | i | i | i | i | i | i | nt | nt
